≈ marks a conversion by molar mass, not a printed value.
Tests used:
NCI-H446 [1] = assay: Cytotoxicity against human NCI-H446 cells after 72 hrs by MTT assay; format: functional, cell-based; conditions: NCI-H446, 72 h
Summary of the method: (§1)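 Test samples (>95% pure) were dissolved in DMSO and diluted with PBS to a 1000 µg mL-1 solution. This was serially diluted in PBS to 100–3.125 µg mL-1 solutions. Human cells were seeded at (4-6) × 10^4 cells/mL, and 10 µL/well of sample was added 24 h after seeding. Plates were incubated 72 h at 37 °C in humidified 5% CO2. Viability was read by MTT at 570 nm. Doxorubicin served as positive control.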

HL-60 [2] = assay: Cytotoxicity against human HL60 cells after 72 hrs by MTT assay; format: functional, cell-based; conditions: HL-60, 72 h; summary of the method: as §1
[3] = Cytotoxicity against human PC3M cells after 72 hrs by MTT assay; format: functional, cell-based; conditions: PC-3M; summary of the method: as §1
HCT-116 [4] = assay: Cytotoxicity against human HCT116 cells after 72 hrs by MTT assay; format: functional, cell-based; conditions: HCT-116, 72 h; summary of the method: as §1
NCI-H446 [5] = assay: Cytotoxicity against human NCI-H446 cells at 100 ug/ml after 72 hrs by MTT assay; format: functional; conditions: NCI-H446, 72 h, read-out: GI; summary of the method: as §1
HL-60 [6] = assay: Cytotoxicity against human HL60 cells at 100 ug/ml after 72 hrs by MTT assay; format: functional; conditions: HL-60, 72 h, read-out: GI; summary of the method: as §1
[7] = Cytotoxicity against human PC3M cells at 100 ug/ml after 72 hrs by MTT assay; format: functional; conditions: PC-3M, read-out: GI; summary of the method: as §1
HCT-116 [8] = assay: Cytotoxicity against human HCT116 cells at 100 ug/ml after 72 hrs by MTT assay; format: functional; conditions: HCT-116, 72 h, read-out: GI; summary of the method: as §1

SMILES | IC50 (NCI-H446 [1]) [µg/mL] | IC50 (HL-60 [2]) [µg/mL] | IC50 [3] [µg/mL] | IC50 (HCT-116 [4]) [µg/mL] | inhibition of growth at 100 µg/mL (NCI-H446 [5]) [%] | inhibition of growth at 100 µg/mL (HL-60 [6]) [%] | inhibition of growth at 100 µg/mL [7] [%] | inhibition of growth at 100 µg/mL (HCT-116 [8]) [%]
COc1cc2sc(=S)n(C)c(=O)c2cc1O [BRETSCHNEIDERAZINE A] | 79.2 (≈ 310 µM) | > 100 | > 100 | > 100 | 53.9 | 9.91 | 29.4 | 0
COc1ccc2c(=O)n(C)c(=S)sc2c1OC [BRETSCHNEIDERAZINE B] | 60.2 (≈ 224 µM) | > 100 | > 100 | > 100 | 41.3 | 8.04 | 0 | 0
COc1cc(C=O)ccc1O[C@@H]1O[C@H](CO[C@@H]2OC[C@](O)(CO)[C@H]2O)[C@@H](O)[C@H](O)[C@H]1O [BRETSCHNEIDEROSIDE A] | > 100 | > 100 | > 100 | > 100 | 29.7 | 0.14 | 0 | 0
O=Cc1ccc(O[C@@H]2O[C@H](CO[C@@H]3OC[C@](O)(CO)[C@H]3O)[C@@H](O)[C@H](O)[C@H]2O)c(O)c1 [BRETSCHNEIDEROSIDE B] | > 100 | > 100 | > 100 | > 100 | 38.4 | 7.25 | 0 | 0
COc1cc(CO[C@@H]2O[C@H](CO[C@@H]3OC[C@](O)(CO)[C@H]3O)[C@@H](O)[C@H](O)[C@H]2O)ccc1O [BRETSCHNEIDEROSIDE C] | > 100 | > 100 | > 100 | > 100 | 40.7 | 5.68 | 6.35 | 9.3
COc1cccc2c1C(=O)c1c(O)c3c(c(O)c1C2=O)C[C@@](O)(C(=O)CO)C[C@@H]3O[C@H]1C[C@H](N)[C@H](O)[C@H](C)O1 [DOXORUBICIN] | 0.0248 (≈ 0.0456 µM) | 0.457 (≈ 0.841 µM) | < 0.001 | 0.286 (≈ 0.526 µM) | 91.2 | 94.7 | 96.4 | 93.1

From ChEMBL document CHEMBL1221381, “Heterocyclic compounds and aromatic diglycosides from Bretschneidera sinensis” (J Nat Prod, 2010)
